Source: PubChem
WT yeast gro inh – growth inhibition of WT yeast, mitochondrial fusion screen; mitochondrial fusion phenotypic screen, WT strain; inhibition, % at 10 µM; actives 2.1% (n = 190,000); in the data active means inhibition above about 58%; tested in S. cerevisiae
Efflux pump mplx – inhibitors of Candida antifungal efflux pumps expressed in yeast; S. cerevisiae Candida pump triplex, Nile Red efflux; inhibition, % at 10 µM; actives 0.44% (n = 330,000);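 active means plate passing quality check with inhibition over a set limit, or well fluorescence over plate mean plus 4 SD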;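 further: Nile Red retained in pooled yeast measured as flow cytometry median fluorescence; higher means more Nile Red kept so more efflux inhibition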
SUMO Mot1 rescue – SUMOylation pathway inhibition by Mot1-301 growth rescue | S. cerevisiae Mot1-301 growth rescue, ATP luminescence, 38.5C; percent above DMSO median, 100 means doubled | growth rescue, % at 18.8 µM | actives 1% (n = 320,000);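 active means every valid replicate shows activation above 250% relative to neutral control wells; inactive means the rest, any valid replicate at or below 250%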
CSC inhib – blocks cancer stem cells | cancer stem cell-like cells viability, luminescence | inhibition, % at 7.5 µM | actives 1.1% (n = 300,000) | AID 2717; in the data active means inhibition above about 75%; tested in HMLE shEcad cells
T cruzi inh – blocks replication of Trypanosoma cruzi; T. cruzi beta-gal in NIH3T3, luminescence, 90 h; inhibition, % (concentration not given with the values); actives 1.4% (n = 300,000);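 active means mean inhibition across valid replicates above about 55%, limit read from the data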;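 further: signal also drops with host cell toxicity which is not excluded here; higher percent means less beta-gal luminescence so fewer parasites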
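System: NIH/3T3 fibroblasts plus reporter T. cruzi. Medium: DMEM plus 2% FBS. Probe or stimulus: 5000 reporter trypomastigotes per well. Compound: single 50 nL compound addition per well in DMSO. Incubation: co-culture of at least 90 h after 3 h attachment. Detection: GalScreen β-gal luminescence, detergent lysis, 60 min. Evaluation: parasite load inhibition, %.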
Beta cell apopt – beta cell apoptosis inhibition | INS-1E cytokine-induced death, ATP luminescence, 48 h; percent of positive-control rescue, neutral wells zero | protection from apoptosis, % (no concentration beside the values) | actives 0.8% (n = 300,000) | AID 435005;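 active means Every replicate reaches about 75%, or at least half do and their mean reaches it too, limit read from the data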;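 further: higher means more ATP so stronger rescue from cytokine killing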
Each line names hits and unclear results; the compound was inactive in the other large screens. Shown are actives, neighbours in structure and some others; about 4.8% of the full set was active somewhere.

COCc1nc2ccccc2n1Cc1ccccc1C	none (no result: SUMO Mot1 rescue)
CC(C)CC(NC(=O)C(NC(=O)C1CCC(=O)N1C(=O)OCc1ccccc1)C(C)C)C(=O)N1CCCC1C(N)=O (stereo unspecified)	none (no result: WT yeast gro inh)
O=C(NNS(=O)(=O)c1ccc2ccccc2c1)c1cc(-c2ccccn2)nc2ccccc12	none
COc1ccc(CNC(=O)c2cc3c(=O)n4cccc(C)c4nc3n(CC3CCCO3)c2=N)cc1 (stereo unspecified)	none (no result: WT yeast gro inh, Beta cell apopt)
CN1C(=O)C(CCC(=O)O)NC1=S (stereo unspecified)	none (no result: WT yeast gro inh)
Cc1ccc(OCC(=O)Nc2ccccc2N2CCCC2)c(C)c1	WT yeast gro inh 66
O=[N+]([O-])c1cc(/C=N/Nc2nc3ccccc3[nH]2)c(O)cc1O	Beta cell apopt 94
COc1ccccc1/C=C/c1ccc2cccc(O)c2n1	T cruzi inh 56 (no result: WT yeast gro inh)
CCOc1ccc(CNC2CCCCCCC2)cc1OC	none (no result: WT yeast gro inh)
O=C(/C=C/c1ccc2c(c1)OCO2)NCCSCc1cccc(Cl)c1	CSC inhib 102
C#CCCCCCCC#CCN(C)C	none
CC1CN(C(=S)NC(=O)c2ccco2)CC(C)O1 (stereo unspecified)	none
CSc1ccccc1NC(=O)c1cc(-c2cccnc2)nc2ccc(Br)cc12	T cruzi inh 69
COc1cc(CNCCc2ccc(S(N)(=O)=O)cc2)ccc1OCc1ccc(Cl)cc1	T cruzi inh 65.8
COc1ccc(-c2oc3c(OC)c(OC)c(OC)c(O)c3c(=O)c2OC)cc1OC	SUMO Mot1 rescue active
COc1ccc(S(=O)(=O)N2CCCCC2)cc1NC(=O)c1ccc([N+](=O)[O-])o1	T cruzi inh 54.5
CCC1(C)Cc2ccccc2-c2c1c(=O)n(Cc1ccccc1)c1nnnn21 (stereo unspecified)	CSC inhib 135
CCC(C)NCCOc1ccc(Br)cc1 (stereo unspecified)	none
COc1cc2nc(SCc3ccc(Cl)cc3Cl)n(Cc3cccs3)c(=N)c2cc1OC	T cruzi inh 77.0
Cc1ccccc1NC(=S)N1CCCC(c2nc3ccccc3[nH]2)C1 (stereo unspecified)	T cruzi inh 72
COc1ccccc1CNC(=S)Nc1ccc(F)cc1	none (no result: WT yeast gro inh)
COc1cc2c(cc1OC)CN(c1nc(CN3CCCC3)nc3sc(C)c(C)c13)CC2	T cruzi inh 69
CC(=O)n1cc([C@H]2C=C(C(=O)N3CCN(Cc4ccccc4)CC3)O[C@@H](OCc3ccc(CO)cc3)C2)c2ccccc21	T cruzi inh 68
COCCCn1c(SCc2nnc(-c3ccc(OC)c(OC)c3)o2)nc2ccccc2c1=O	none
O=C(c1ccc(NC(=S)Nc2ccc(Cl)c(Cl)c2)cc1)N1CCCC1	WT yeast gro inh 80.5
CS(=O)(=O)c1ccc(NC(=O)C2CCCN(C(=O)c3ccc(Cl)cc3)C2)cc1 (stereo unspecified)	none (no result: WT yeast gro inh, CSC inhib, T cruzi inh)
O=C(NCCNC(=O)c1ccc(Cl)cc1Cl)c1ccco1	none (no result: WT yeast gro inh, CSC inhib)
CCc1ccc(NC(=O)CN2C(=O)C(=O)N(Cc3ccccc3)C2=O)cc1	none
COc1ccccc1NC(=S)NC(=O)c1c(-c2ccccc2Cl)noc1C	WT yeast gro inh 70
Cc1sc2ncnc(N3CCC(C(=O)N(C)CC(=O)Nc4ccc(Cl)c(C(F)(F)F)c4)CC3)c2c1C	CSC inhib 96, T cruzi inh 58 (no result: WT yeast gro inh, SUMO Mot1 rescue, Beta cell apopt)
O=C(Nc1ccc(Oc2cccc3ccccc23)cc1)c1ccco1	WT yeast gro inh 79.4
S=c1[nH]c2cc(-c3ccccc3)ccc2o1	none (no result: WT yeast gro inh)
COc1ccc(CCN2C(=O)CC(NNC(=O)c3ccc(F)cc3)C2=O)cc1OC (stereo unspecified)	none
CC1CCCCN1CCCNC(=O)c1ccc2nc(N3CCCCC3)sc2c1 (stereo unspecified)	none (no result: WT yeast gro inh)
CCCOc1ccc(N2C(=O)C/C(=C\c3ccccc3)C2=O)cc1	none (no result: WT yeast gro inh)
COc1cc(C(=O)n2nc(C)cc2C)ccc1O	none
COc1cccc(NC(=O)NC2CCCCCCC2)c1	none (no result: WT yeast gro inh)
CC(C)CC1NC(=O)N(CC(=O)NC2CCCc3ccccc32)C1=O (stereo unspecified)	none
O=C(COC(=O)c1c(F)cccc1F)Nc1ccc2[nH]c(=O)[nH]c2c1	none
O=C(CSc1nc2[nH]ncc2c(=O)[nH]1)NCc1ccc(F)cc1	none
CCOC(=O)c1c(C)oc2c1c(C(c1ccccc1)N1CCOCC1)c(O)c1ccccc12 (stereo unspecified)	WT yeast gro inh 67
